Test results reported in ChEMBL document CHEMBL1152812, “Novel trans-2-aryl-cyclopropylamine analogues as potent and selective dipeptidyl peptidase IV inhibitors” (Bioorg Med Chem, 2009).
Active and inactive are the calls of the source. The rule behind the calls is not given here.

Key:
Dipeptidyl peptidase 2 = Dipeptidyl peptidase 2 (Homo sapiens, UniProt Q9UHL4); test: Inhibition of human DPP2
Prolyl endopeptidase FAP = biological target: T1, Prolyl endopeptidase FAP (Homo sapiens, UniProt Q12884); test: Inhibition of human FAP
T1 sequence (Q12884 whole entry): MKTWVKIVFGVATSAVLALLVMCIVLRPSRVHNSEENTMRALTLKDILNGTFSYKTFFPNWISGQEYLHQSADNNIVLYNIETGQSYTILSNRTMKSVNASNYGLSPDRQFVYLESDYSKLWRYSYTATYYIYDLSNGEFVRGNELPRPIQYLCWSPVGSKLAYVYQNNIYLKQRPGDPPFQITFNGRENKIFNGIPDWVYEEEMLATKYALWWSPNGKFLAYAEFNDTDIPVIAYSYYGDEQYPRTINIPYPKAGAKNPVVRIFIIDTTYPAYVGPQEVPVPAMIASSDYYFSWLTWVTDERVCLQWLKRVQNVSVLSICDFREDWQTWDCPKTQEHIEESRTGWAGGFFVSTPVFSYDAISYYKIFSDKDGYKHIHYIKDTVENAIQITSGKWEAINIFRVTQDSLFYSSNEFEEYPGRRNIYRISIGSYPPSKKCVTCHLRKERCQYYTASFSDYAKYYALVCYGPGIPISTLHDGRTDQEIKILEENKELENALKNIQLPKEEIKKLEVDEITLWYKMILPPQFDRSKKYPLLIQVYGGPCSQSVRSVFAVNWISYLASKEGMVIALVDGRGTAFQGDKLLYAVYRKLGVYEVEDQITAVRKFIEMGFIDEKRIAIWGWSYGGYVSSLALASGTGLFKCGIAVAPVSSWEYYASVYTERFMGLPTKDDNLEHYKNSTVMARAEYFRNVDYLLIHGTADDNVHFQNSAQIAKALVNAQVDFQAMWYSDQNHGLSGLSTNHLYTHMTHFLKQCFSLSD

Homo sapiens [1] = species on record: Homo sapiens; test: Selectivity for ratio of IC50 for human DPP4 to IC50 for human DPP8
Homo sapiens [2] = species on record: Homo sapiens; test: Selectivity for ratio of IC50 for human DPP4 to IC50 for human DPP2
Homo sapiens [3] = species on record: Homo sapiens; test: Selectivity for ratio of IC50 for human DPP4 to IC50 for human FAP
[4] = Plasma clearance in rat at 5 mg/kg, iv or 10 mg/kg, po; type: ADME, organism-based
Outline: (§1)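 Rat pharmacokinetics after dosing at 5 mg/kg iv and 10 mg/kg po. Parameters derived: plasma clearance, oral Cmax, oral half-life, dose-normalised oral AUC and oral bioavailability (F).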

[5] = Cmax in rat at 10 mg/kg, po; type: ADME, organism-based; design: dose 10 mg/kg, route oral; conditions: in vivo; outline: as §1
[6] = Half life in rat at 10 mg/kg, po; type: ADME, organism-based; design: dose 10 mg/kg, route oral; conditions: in vivo; outline: as §1
[7] = Oral bioavailability in rat at 10 mg/kg, po; type: ADME, organism-based; conditions: in vivo; outline: as §1
hERG (KCNH2) = hERG (KCNH2) (Homo sapiens, UniProt Q12809); test: Inhibition of human ERG at 10 uM
Chain of hERG (KCNH2) (Q12809 whole entry): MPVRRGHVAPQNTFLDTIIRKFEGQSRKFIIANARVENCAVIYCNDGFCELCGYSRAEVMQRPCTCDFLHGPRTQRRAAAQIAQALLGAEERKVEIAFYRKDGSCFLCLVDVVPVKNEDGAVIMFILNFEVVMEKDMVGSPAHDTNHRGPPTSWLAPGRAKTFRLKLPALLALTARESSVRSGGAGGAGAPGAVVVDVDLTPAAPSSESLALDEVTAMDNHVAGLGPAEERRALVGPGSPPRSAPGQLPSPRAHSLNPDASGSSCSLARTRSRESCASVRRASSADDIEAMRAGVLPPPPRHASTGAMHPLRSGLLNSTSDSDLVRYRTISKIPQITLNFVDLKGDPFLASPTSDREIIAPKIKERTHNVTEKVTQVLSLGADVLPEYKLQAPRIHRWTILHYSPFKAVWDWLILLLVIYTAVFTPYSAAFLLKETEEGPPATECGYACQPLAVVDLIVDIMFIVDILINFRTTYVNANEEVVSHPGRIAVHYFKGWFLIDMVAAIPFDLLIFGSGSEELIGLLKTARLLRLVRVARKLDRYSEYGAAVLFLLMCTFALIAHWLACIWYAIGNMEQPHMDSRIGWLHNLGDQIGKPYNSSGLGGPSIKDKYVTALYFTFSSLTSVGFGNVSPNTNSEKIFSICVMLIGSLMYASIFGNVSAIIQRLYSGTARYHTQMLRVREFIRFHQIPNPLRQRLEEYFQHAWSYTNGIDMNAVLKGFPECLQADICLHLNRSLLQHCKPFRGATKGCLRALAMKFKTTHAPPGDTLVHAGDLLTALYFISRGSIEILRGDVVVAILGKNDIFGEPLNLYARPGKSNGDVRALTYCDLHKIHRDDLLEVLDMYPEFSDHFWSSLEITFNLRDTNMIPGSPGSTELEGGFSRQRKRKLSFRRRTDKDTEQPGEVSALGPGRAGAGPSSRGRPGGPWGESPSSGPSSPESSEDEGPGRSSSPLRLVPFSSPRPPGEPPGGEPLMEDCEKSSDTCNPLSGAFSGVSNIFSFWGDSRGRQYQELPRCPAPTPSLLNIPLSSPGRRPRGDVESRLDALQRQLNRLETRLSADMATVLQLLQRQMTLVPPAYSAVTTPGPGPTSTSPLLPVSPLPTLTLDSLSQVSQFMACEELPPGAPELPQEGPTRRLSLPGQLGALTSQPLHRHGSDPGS
Outline: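 hERG binding; percent inhibition at a test concentration of 10 µM.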

Rattus norvegicus [8] = test: Inhibition of DPP4 in Wistar rat plasma at 10 mg/kg, po within 30 mins; type: functional; conditions: 0.5 h
Outline: (§2)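 Adult male Wistar rats (n = 4–6/group) given a single oral gavage of 10 mg/kg in 0.5% methyl cellulose. Tail-vein blood (25–50 µl) taken at timed points and plasma kept frozen. Plasma (10 µl) mixed with 150 µM Gly-Pro-AMC in 25 mM Tris-HCl pH 7.4, 140 mM NaCl, 10 mM KCl, 0.1% BSA. Fluorescence read at ex 390/em 460 nm. Activity in U/mL; mean ± SEM.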

Rattus norvegicus [9] = test: Inhibition of DPP4 in Wistar rat plasma at 10 mg/kg, po after 24 hrs; type: functional, organism-based; design: dose 10 mg/kg; outline: as §2
Mus musculus [10] = test: Reduction in glucose excursion in C57BL/6J lean mouse at 1 mg/kg, po pretreated 30 mins before glucose challenge measured after 120 mins by oral glucose tolerance test relative to control; type: functional; design: scale not given: the % may be the effect or the level left
Outline: (§3)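 Fasted overnight: adult male C57BL/6 mice (20–25 g, 6–8 weeks old, n = 6/group), grouped by tail-vein glucometer reading. Oral gavage of test agent in distilled water at −30 min (1, 3 or 10 mg/kg), then 3 g/kg oral glucose (400 mg/mL) at 0 min.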

Mus musculus [11] = test: Reduction in glucose excursion in C57BL/6J lean mouse at 10 mg/kg, po pretreated 30 mins before glucose challenge measured after 120 mins by oral glucose tolerance test relative to control; type: functional; design: scale not given: the % may be the effect or the level left; outline: as §3
Mus musculus [12] = test: Reduction in glucose excursion in po dosed C57BL/6J lean mouse pretreated for 30 mins before glucose challenge measured after 120 mins by oral glucose tolerance test; type: functional, organism-based; outline: as §3
Mus musculus [13] = test: Reduction in glucose AUC in C57BL/6J diet-induced obese mouse at 1 mg/kg, po pretreated 30 mins before glucose challenge measured after 120 mins by oral glucose tolerance test relative to control; type: functional; design: scale not given: the % may be the effect or the level left
Outline: (§4)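 Male C57BL/6j DIO mice (40–50 g, 27 weeks old, n = 6/group) fasted overnight and grouped by tail-vein glucometer reading. Test agent given by oral gavage in distilled water, then 3 g/kg glucose orally (400 mg/mL in water) 30 min later.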

Mus musculus [14] = test: Reduction in glucose AUC in C57BL/6J diet-induced obese mouse at 3 mg/kg, po pretreated 30 mins before glucose challenge measured after 120 mins by oral glucose tolerance test relative to control; type: functional; design: scale not given: the % may be the effect or the level left; outline: as §4
Mus musculus [15] = test: Reduction in glucose AUC in C57BL/6J diet-induced obese mouse at 10 mg/kg, po pretreated 30 mins before glucose challenge measured after 120 mins by oral glucose tolerance test relative to control; type: functional; design: scale not given: the % may be the effect or the level left; outline: as §4
[16] = biological target: T2, Endothelin-converting enzyme 1 (Homo sapiens) (UniProt P42892); test: Inhibition of ECE-1 at 10 uM
T2 sequence (whole entry): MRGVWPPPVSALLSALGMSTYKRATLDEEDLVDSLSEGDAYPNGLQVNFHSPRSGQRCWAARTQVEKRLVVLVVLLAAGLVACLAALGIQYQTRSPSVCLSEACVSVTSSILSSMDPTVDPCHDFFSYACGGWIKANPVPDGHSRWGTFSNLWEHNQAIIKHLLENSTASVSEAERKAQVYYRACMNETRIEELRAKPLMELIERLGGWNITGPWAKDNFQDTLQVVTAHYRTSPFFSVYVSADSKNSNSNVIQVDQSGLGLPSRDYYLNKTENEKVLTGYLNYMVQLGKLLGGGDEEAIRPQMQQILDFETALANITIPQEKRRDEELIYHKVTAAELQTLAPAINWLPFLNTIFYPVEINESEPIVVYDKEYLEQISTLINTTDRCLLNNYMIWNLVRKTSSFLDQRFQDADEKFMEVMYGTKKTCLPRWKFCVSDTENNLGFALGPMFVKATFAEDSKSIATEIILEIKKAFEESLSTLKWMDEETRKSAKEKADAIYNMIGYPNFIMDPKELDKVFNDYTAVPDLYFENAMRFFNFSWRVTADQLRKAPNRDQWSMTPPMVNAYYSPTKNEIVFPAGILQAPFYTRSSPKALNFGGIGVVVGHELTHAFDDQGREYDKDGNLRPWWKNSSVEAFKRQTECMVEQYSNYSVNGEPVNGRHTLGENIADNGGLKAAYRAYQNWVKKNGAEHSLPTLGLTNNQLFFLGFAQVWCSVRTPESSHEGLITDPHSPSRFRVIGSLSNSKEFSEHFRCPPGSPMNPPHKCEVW
Outline: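 Part of a panel of 167 enzyme assays; percent inhibition at a test concentration of 10 µM.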

In the case of `CC(C)(CC(=O)N[C@H]1C[C@@H]1c1cccc(Cl)c1)NCC(=O)N1C[C@@H](F)C[C@H]1C#N`, the IC50 (Dipeptidyl peptidase 2) is reported as > 20 µM, the IC50 (Prolyl endopeptidase FAP) is reported as > 20 µM and the Activity (Homo sapiens [1]) is reported as > 1300. The Activity (Homo sapiens [2]) was > 1300, the Activity (Homo sapiens [3]) was > 1300 and the clearance [4] was 22 mL/min/kg. It also gave a Cmax [5] of 621 ng/mL, a half-life [6] of 288 min and a bioavailability [7] of 42%. The inhibition at 10 µM (hERG (KCNH2)) was 11%, the inhibition in vivo at 10 mg/kg (Rattus norvegicus [8]) was > 85% and the Activity (Rattus norvegicus [9]) was “inactive”. The Activity (Mus musculus [10]) was 50%, the Activity (Mus musculus [11]) was 73% and the Activity (Mus musculus [12]) was “Dose-dependent effect”. For the same compound, the Activity (Mus musculus [13]) was 72%, the Activity (Mus musculus [14]) was 98% and the Activity (Mus musculus [15]) was 83%. It also gave an inhibition [16] of 53%.
